Laboratory results as given in ChEMBL document CHEMBL3739352, “Anticonvulsant activity, crystal structures, and preliminary safety evaluation of N-trans-cinnamoyl derivatives of selected (un)modified aminoalkanols” (Eur J Med Chem, 2016).
Active and inactive are the calls of the source. The rule behind the calls is not given here.

Tests used:
[1] = Lipophilicity of the compound using 65% methanol in water at 1 mg/ml by RT-TLC analysis; format: physicochemical; details: buffer
Outline: (§1)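 Reversed-phase TLC with a methanol–water mobile phase at the stated methanol content (v/v). Compounds were spotted from 1 mg/mL methanol solutions after 1 h chamber saturation and located under UV light. Rf was measured and RM = log(1/Rf − 1) calculated.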

Rattus norvegicus [2] = experiment: Neurotoxicity in Sprague-Dawley rat at 30 mg/kg, po after 1 hr; format: toxicity, organism-based; details: in vivo
Outline: (§2)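 Sprague-Dawley rats were given 30 mg/kg orally in 0.5% methylcellulose. Neurotoxicity was checked at 0.25, 0.5, 1.0, 2.0 and 4 h after dosing. Results are given as number of rats showing neurotoxicity/number tested.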

Salmonella typhimurium [3] = experiment: Mutagenicity in Salmonella typhimurium TA98 assessed as number of revertants at 500 ug/plate by Ames test (reference value: 23 +/- 3); format: toxicity, organism-based; details: salmonella enterica subsp. enterica serovar typhimurium
Rattus norvegicus [4] = experiment: Neurotoxicity in Sprague-Dawley rat at 30 mg/kg, po after 2 hrs; format: toxicity, organism-based; details: in vivo; outline: as §2
Salmonella typhimurium [5] = experiment: Mutagenicity in Salmonella typhimurium TA1535 assessed as number of revertants at 100 ug/plate by Ames test (reference value: 10 +/- 3); format: toxicity, organism-based; details: salmonella enterica subsp. enterica serovar typhimurium
[6] = Lipophilicity of the compound using 85% methanol in water at 1 mg/ml by RT-TLC analysis; format: physicochemical; details: buffer; outline: as §1
Mus musculus [7] = experiment: Neurotoxicity in albino Carworth Farms No.1 mouse at 30 mg/kg, ip after 0.5 hrs by rotarod test; format: toxicity, organism-based; details: in vivo
Outline: (§3)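 Mice (albino Carworth Farms No.1) were dosed i.p. at 30, 100 or 300 mg/kg in 0.5% methylcellulose. They were tested 0.5 and 4 h later on a 1-inch knurled rod rotating at 6 rpm. Neurotoxicity was scored if a mouse could not stay on the rod for at least 1 min in each of three trials. Results are given as animals toxic/animals tested, with deaths noted.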

Salmonella typhimurium [8] = experiment: Mutagenicity in Salmonella typhimurium TA98 assessed as mutagenic index at 100 ug/plate by Ames test; format: toxicity, organism-based; details: salmonella enterica subsp. enterica serovar typhimurium
Mus musculus [9] = experiment: Anticonvulsant activity in albino Carworth Farms No.1 mouse assessed as protection against maximal electroshock-induced seizures at 300 mg/kg, ip after 4 hrs; format: functional, organism-based
Outline: (§4)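 Mouse i.p. screen in Carworth Farms No.1 albino mice at 30, 100 or 300 mg/kg in 0.5% methylcellulose. Testing was at 0.5 and 4 h after injection, by maximal electroshock or by subcutaneous pentetrazol challenge. Scoring was number protected / number used.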

Salmonella typhimurium [10] = experiment: Mutagenicity in Salmonella typhimurium TA1535 assessed as number of revertants at 20 ug/plate by Ames test (reference value: 10 +/- 3); format: toxicity, organism-based; details: salmonella enterica subsp. enterica serovar typhimurium
Mus musculus [11] = experiment: Neurotoxicity in albino Carworth Farms No.1 mouse at 100 mg/kg, ip after 0.5 hrs by rotarod test; format: toxicity, organism-based; details: in vivo; outline: as §3
in vitro [12] = details: human, HepG2 cells
Rattus norvegicus [13] = experiment: Neurotoxicity in Sprague-Dawley rat at 30 mg/kg, po after 4 hrs; format: toxicity, organism-based; details: in vivo; outline: as §2
in vitro [14] = details: human, HepG2 cells; remark: listed apart in the source
Rattus norvegicus [15] = experiment: Anticonvulsant activity in Sprague-Dawley rat assessed as protection against maximal electroshock-induced seizures at 30 mg/kg, po after 0.5 hrs; format: functional, organism-based
Outline: (§5)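 Sprague-Dawley rats were given 30 mg/kg p.o. in 0.5% methylcellulose. Maximal electroshock was applied at 0.25, 0.5, 1.0, 2.0 and 4 h after dosing. Results are reported as number of rats protected / number tested.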

Mus musculus [16] = experiment: Anticonvulsant activity in albino Carworth Farms No.1 mouse assessed as protection against subcutaneous dosed pentetrazol-induced seizures at 30 mg/kg, ip after 4 hrs; format: functional, organism-based; outline: as §4
Mus musculus [17] = experiment: Anticonvulsant activity in albino Carworth Farms No.1 mouse assessed as protection against 6-Hz electroshock-induced seizures at 100 mg/kg, ip after 4 hrs; format: functional, organism-based
Outline: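 Carworth Farms No.1 albino mice were dosed i.p. at 100 mg/kg (0.5% methylcellulose solution or suspension). 6-Hz seizures were induced at 32 mA at 0.25, 0.5, 1.0, 2.0 and 4 h after injection. Results are given as animals protected / animals tested.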

Rattus norvegicus [18] = experiment: Neurotoxicity in Sprague-Dawley rat at 30 mg/kg, po after 0.5 hrs; format: toxicity, organism-based; details: in vivo; outline: as §2
Salmonella typhimurium [19] = experiment: Mutagenicity in Salmonella typhimurium TA98 assessed as number of revertants at 20 ug/plate by Ames test (reference value: 23 +/- 3); format: toxicity, organism-based; details: salmonella enterica subsp. enterica serovar typhimurium
[20] = Hepatotoxicity against human HepG2 cells assessed as cell viability at 100 uM after 24 hrs by MTT assay relative to control
[21] = Lipophilicity of the compound at 1 mg/ml by RT-TLC analysis relative to 0% methanol; format: physicochemical; details: methanol/water
Outline: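 Reversed-phase TLC used methanol–water mobile phases of 95–65% methanol. Compounds were applied from 1 mg/mL methanol solutions after 1 h chamber saturation, with UV detection. RM = log(1/Rf − 1) was calculated at each methanol level and extrapolated linearly (RM = RM0 + bC) to 0% methanol to give RM0.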

Mus musculus [22] = experiment: Anticonvulsant activity in albino Carworth Farms No.1 mouse assessed as protection against maximal electroshock-induced seizures at 30 mg/kg, ip after 0.5 hrs; format: functional, organism-based; outline: as §4
[23] = Hepatotoxicity against human HepG2 cells assessed as cell viability at 25 uM after 24 hrs by MTT assay relative to control; format: toxicity, cell-based; details: read-out: Activity
Outline: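 HepG2 cells (EMEM, 10% FBS, 37 °C, 5% CO₂) were seeded at 1 × 10⁴ per well and cultured overnight. They were then exposed to increasing compound concentrations for 24 h. MTT reagent was added for 3 h and formazan crystals dissolved before reading. Data are mean ± SD of at least three independent experiments, relative to untreated control.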

Rattus norvegicus [24] = experiment: Anticonvulsant activity in Sprague-Dawley rat assessed as protection against maximal electroshock-induced seizures at 30 mg/kg, po after 0.25 hrs; format: functional, organism-based; outline: as §5
Rattus norvegicus [25] = experiment: Anticonvulsant activity in Sprague-Dawley rat assessed as protection against maximal electroshock-induced seizures at 30 mg/kg, po after 2 hrs; format: functional, organism-based; outline: as §5
Salmonella typhimurium [26] = experiment: Mutagenicity in Salmonella typhimurium TA1535 assessed as number of revertants at 1000 ug/plate by Ames test (reference value: 10 +/- 3); format: toxicity, organism-based; details: salmonella enterica subsp. enterica serovar typhimurium
Salmonella typhimurium [27] = experiment: Mutagenicity in Salmonella typhimurium TA100 assessed as mutagenic index at 500 ug/plate by Ames test; format: toxicity, organism-based; details: salmonella enterica subsp. enterica serovar typhimurium
Outline: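 Ames preincubation test. Strain culture was grown 12 h at 37 °C in nutrient broth, then mixed with compound in DMSO (final 4, 20, 100, 500, 1000 per plate) and buffer in top agar with trace histidine. This was plated on glucose minimal agar for 48 h at 37 °C. Mutagenic index = revertants with compound / DMSO control revertants, from three independent repeats.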

Mus musculus [28] = experiment: Anticonvulsant activity in albino Carworth Farms No.1 mouse assessed as protection against subcutaneous dosed pentetrazol-induced seizures at 30 mg/kg, ip after 0.5 hrs; format: functional, organism-based; outline: as §4
Salmonella typhimurium [29] = experiment: Mutagenicity in Salmonella typhimurium TA1535 assessed as assessed as mutagenic index at 500 ug/plate by Ames test; format: toxicity, organism-based; details: salmonella enterica subsp. enterica serovar typhimurium
[30] = Neurotoxicity in ip dosed albino Carworth Farms No.1 mouse after 0.25 hrs by rotarod test; format: toxicity, organism-based; details: in vivo
Salmonella typhimurium [31] = experiment: Mutagenicity in Salmonella typhimurium TA1535 assessed as number of revertants at 500 ug/plate by Ames test (reference value: 10 +/- 3); format: toxicity, organism-based; details: salmonella enterica subsp. enterica serovar typhimurium

Row | SMILES | Rm [1] | Activity (Rattus norvegicus [2]) | Activity (Salmonella typhimurium [3]) | Activity (Rattus norvegicus [4]) | Activity (Salmonella typhimurium [5]) | Rm [6] | Activity (Mus musculus [7]) | Activity_index (Salmonella typhimurium [8]) | Activity (Mus musculus [9]) | Activity (Salmonella typhimurium [10]) | Activity (Mus musculus [11]) | viability at 24 h, 25 µM (in vitro [12]) | Activity (Rattus norvegicus [13]) | viability at 24 h, 100 µM (in vitro [14]) | Activity (Rattus norvegicus [15]) | Activity (Mus musculus [16]) | Activity (Mus musculus [17]) | Activity (Rattus norvegicus [18]) | Activity (Salmonella typhimurium [19]) | viability at 24 h, 100 µM [20] | other results
1 | CC(C)C(CO)NC(=O)/C=C/c1ccccc1 (racemic) | 0.31 | Non-toxic | 16 | Non-toxic | 6 | -0.16 | Non-toxic | 0.8 | Active | 6 | Non-toxic | 98% | Non-toxic | 90% | inactive | inactive | inactive | Non-toxic | 19 | 82.2% | Rm [21]: 2.219; Activity (Mus musculus [22]): inactive; viability at 24 h, 25 µM [23]: 95.7%; Activity (Rattus norvegicus [24]): inactive; Activity (Rattus norvegicus [25]): inactive; Activity (Salmonella typhimurium [26]): 7; Activity_index (Salmonella typhimurium [27]): 1; Activity (Mus musculus [28]): inactive; Activity_index (Salmonella typhimurium [29]): 0.7; TD50 at 0.25 h [30]: 190 mg/kg; Activity (Salmonella typhimurium [31]): 7
2 | CC(CO)NC(=O)/C=C/c1ccccc1 (racemic) | -0.03 | Non-toxic | 24 | Non-toxic | 5 | -0.39 | Non-toxic | 0.9 | Active | 6 | Non-toxic | 98% | Non-toxic | 89% | inactive | inactive | inactive | Non-toxic | 20 | 92.2% | Rm [21]: 1.39; Activity (Mus musculus [22]): inactive; viability at 24 h, 25 µM [23]: 96.6%; Activity (Rattus norvegicus [24]): inactive; Activity (Rattus norvegicus [25]): inactive; Activity (Salmonella typhimurium [26]): 6; Activity_index (Salmonella typhimurium [27]): 0.8; Activity (Mus musculus [28]): inactive; Activity_index (Salmonella typhimurium [29]): 0.8; TD50 at 0.25 h [30]: 223 mg/kg; Activity (Salmonella typhimurium [31]): 8
